Measured values taken from ChEMBL document CHEMBL4627284, “Pyrimethamine conjugated histone deacetylase inhibitors: Design, synthesis and evidence for triple negative breast cancer selective cytotoxicity” (Bioorg Med Chem, 2020).
Active and inactive are the calls of the source. The rule behind the calls is not given here.

Key:
[1] = target: Signal transducer and activator of transcription 3 (Homo sapiens) (UniProt P40763); experiment: Inhibition of STAT3 in human MDA-MB-231 cells assessed as slight down regulation of pSTAT3 expression at 50 to 100 uM after 24 hrs by western blot analysis; type: cell-based
Sequence of Signal transducer and activator of transcription 3 (Homo sapiens) (P40763 whole entry): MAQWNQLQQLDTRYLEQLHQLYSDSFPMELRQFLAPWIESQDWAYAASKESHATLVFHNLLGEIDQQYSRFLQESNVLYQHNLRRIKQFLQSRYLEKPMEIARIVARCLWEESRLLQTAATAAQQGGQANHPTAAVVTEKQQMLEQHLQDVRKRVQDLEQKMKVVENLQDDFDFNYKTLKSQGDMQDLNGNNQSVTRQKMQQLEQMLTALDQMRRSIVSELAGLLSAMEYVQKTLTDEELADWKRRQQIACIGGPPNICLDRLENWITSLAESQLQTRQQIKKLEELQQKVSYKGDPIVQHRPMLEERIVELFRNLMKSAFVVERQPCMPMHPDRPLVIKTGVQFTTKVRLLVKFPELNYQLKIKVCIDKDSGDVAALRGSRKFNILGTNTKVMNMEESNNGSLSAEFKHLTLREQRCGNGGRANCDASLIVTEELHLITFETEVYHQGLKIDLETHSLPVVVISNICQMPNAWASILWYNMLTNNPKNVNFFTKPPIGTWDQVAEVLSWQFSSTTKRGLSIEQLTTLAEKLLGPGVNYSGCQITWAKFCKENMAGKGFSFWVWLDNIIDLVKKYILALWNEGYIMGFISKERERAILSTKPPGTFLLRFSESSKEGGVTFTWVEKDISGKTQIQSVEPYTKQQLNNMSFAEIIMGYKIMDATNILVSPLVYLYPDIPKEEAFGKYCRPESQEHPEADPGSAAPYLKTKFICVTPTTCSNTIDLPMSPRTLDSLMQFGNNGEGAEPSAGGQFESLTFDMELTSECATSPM
In short: (§1)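 MDA-MB-231 cells, 1*10⁶ per well, were grown in DMEM for 24 h, serum-starved for 24 h, then treated for 24 h from DMSO solutions (final DMSO 0.1%; DMSO control). Cells were lysed in RIPA with protease and phosphatase inhibitors and protein equalized by BCA. 20-40 µg was run on 4-20% gels and transferred to PVDF, which was blocked in 5% BSA. Primary antibodies were applied overnight and secondary for 1 h, and band intensities were quantified by infrared imaging.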

[2] = target: Signal transducer and activator of transcription 3 (Homo sapiens) (UniProt P40763); experiment: Inhibition of STAT3 in human MDA-MB-231 cells assessed as upregulation of p-p38 expression after 24 hrs by western blot analysis; type: cell-based; in short: as §1
[3] = target: Signal transducer and activator of transcription 3 (Homo sapiens) (UniProt P40763); experiment: Inhibition of STAT3 in human MDA-MB-231 cells assessed as downregulation of Bcl-xL expression after 24 hrs by western blot analysis; type: cell-based; in short: as §1
[4] = tested on: MDA-MB-231; experiment: Cell cycle arrest in human MDA-MB-231 cells assessed as accumulation of cells at G1 phase at 5 uM incubated for 48 hrs RNase/PI staining based flow cytometry assay (reference value: 64.3 %); type: functional
In short: (§2)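 MDA-MB-231 cells, 5*10⁶ per 10 cm plate, were grown in DMEM for 24 h and then dosed for 48 h from DMSO stocks (final DMSO 0.1%; DMSO as control). Cells were trypsinized, washed twice in cold PBS and fixed in 70% ethanol overnight at -20°C. They were treated with 200 ug/mL RNase for 30 min, stained with 50 ug/mL PI at RT for 30 min, and DNA content was read by flow cytometry.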

[5] = target: Signal transducer and activator of transcription 3 (Homo sapiens) (UniProt P40763); experiment: Inhibition of STAT3 in human MDA-MB-231 cells assessed as downregulation of cyclinD1 expression at 5 to 25 uM after 24 hrs by western blot analysis; type: cell-based; in short: as §1
[6] = target: Signal transducer and activator of transcription 3 (Homo sapiens) (UniProt P40763); experiment: Inhibition of STAT3 in human MDA-MB-231 cells assessed as change in Bcl-2 expression at 0.8 to 1.6 uM after 24 hrs by western blot analysis; type: cell-based; in short: as §1
[7] = tested on: MDA-MB-231; experiment: Cell cycle arrest in human MDA-MB-231 cells assessed as accumulation of cells at G2 phase at 5 uM incubated for 48 hrs RNase/PI staining based flow cytometry assay (reference value: 17.4 %); type: functional; in short: as §2
[8] = tested on: A549; experiment: cells; type: functional, cell-based; conditions: Homo sapiens, A549, 72 h
[9] = tested on: MDA-MB-231; experiment: cells; type: functional, cell-based; conditions: Homo sapiens, MDA-MB-231, 72 h
[10] = tested on: Vero; experiment: cells; conditions: Chlorocebus sabaeus, 72 h
[11] = tested on: MCF7; experiment: cells; type: functional, cell-based; conditions: Homo sapiens, MCF7, 72 h
[12] = target: T1, Histone deacetylase 1 (Homo sapiens, UniProt Q13547); experiment: Inhibition of human recombinant HDAC1 using fluorogenic HDAC substrate preincubated for 30 mins followed by substrate addition and measured after 15 mins by fluorogenic assay
T1 sequence (Q13547 whole entry): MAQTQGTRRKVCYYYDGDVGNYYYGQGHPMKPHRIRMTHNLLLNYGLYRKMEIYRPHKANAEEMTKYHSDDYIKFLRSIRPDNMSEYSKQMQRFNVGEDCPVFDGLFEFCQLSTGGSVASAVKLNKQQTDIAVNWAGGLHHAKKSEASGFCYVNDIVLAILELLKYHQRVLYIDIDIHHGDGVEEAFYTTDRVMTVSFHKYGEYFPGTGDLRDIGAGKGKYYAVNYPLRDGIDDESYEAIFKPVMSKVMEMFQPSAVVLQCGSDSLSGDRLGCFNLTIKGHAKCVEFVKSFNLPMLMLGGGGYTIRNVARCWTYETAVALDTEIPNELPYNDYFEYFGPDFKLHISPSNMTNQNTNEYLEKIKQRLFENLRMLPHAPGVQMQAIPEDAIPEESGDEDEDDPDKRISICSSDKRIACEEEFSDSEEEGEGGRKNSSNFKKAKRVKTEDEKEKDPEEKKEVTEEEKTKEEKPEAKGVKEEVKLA

[13] = target: T2, Protein deacetylase HDAC6 (Homo sapiens, UniProt Q9UBN7); experiment: Inhibition of human recombinant HDAC6 using fluorogenic HDAC substrate 3 preincubated for 30 mins followed by substrate addition and measured after 15 mins by fluorogenic assay
T2 sequence (Q9UBN7 whole entry): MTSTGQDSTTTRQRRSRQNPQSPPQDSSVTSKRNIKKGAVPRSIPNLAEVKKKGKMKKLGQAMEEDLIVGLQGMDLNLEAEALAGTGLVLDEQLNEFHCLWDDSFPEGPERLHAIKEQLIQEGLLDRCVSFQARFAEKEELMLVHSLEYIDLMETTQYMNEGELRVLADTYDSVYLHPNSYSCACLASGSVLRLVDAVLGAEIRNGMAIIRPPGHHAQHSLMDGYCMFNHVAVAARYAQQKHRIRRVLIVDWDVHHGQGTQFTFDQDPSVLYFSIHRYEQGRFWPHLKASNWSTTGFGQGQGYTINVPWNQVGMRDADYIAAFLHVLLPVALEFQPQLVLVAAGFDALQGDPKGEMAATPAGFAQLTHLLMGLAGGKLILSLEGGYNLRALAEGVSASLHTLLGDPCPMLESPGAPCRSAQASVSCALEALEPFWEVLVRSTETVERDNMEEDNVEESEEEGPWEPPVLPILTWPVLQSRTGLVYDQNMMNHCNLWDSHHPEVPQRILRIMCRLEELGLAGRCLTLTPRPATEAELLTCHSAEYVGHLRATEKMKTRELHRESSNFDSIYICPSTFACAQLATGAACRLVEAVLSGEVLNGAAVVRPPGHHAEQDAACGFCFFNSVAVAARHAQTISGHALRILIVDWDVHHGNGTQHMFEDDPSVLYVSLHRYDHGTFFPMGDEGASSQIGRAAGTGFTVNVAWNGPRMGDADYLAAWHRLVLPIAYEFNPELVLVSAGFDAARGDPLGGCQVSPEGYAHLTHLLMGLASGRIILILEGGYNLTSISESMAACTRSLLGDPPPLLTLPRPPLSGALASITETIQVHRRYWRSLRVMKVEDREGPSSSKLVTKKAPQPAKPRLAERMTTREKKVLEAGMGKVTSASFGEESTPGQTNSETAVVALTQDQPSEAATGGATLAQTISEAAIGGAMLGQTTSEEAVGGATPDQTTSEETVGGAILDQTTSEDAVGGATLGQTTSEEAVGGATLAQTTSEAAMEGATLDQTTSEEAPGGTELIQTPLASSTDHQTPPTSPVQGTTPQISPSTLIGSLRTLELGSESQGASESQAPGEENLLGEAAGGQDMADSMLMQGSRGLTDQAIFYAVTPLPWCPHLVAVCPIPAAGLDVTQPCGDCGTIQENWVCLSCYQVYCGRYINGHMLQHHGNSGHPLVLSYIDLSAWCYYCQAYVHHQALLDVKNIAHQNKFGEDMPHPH

[14] = target: T3, Histone deacetylase 8 (Homo sapiens, UniProt Q9BY41); experiment: Inhibition of human recombinant HDAC8 using fluorogenic HDAC substrate class 2A preincubated for 30 mins followed by substrate addition and measured after 15 mins by fluorogenic assay
T3 sequence (Q9BY41 whole entry): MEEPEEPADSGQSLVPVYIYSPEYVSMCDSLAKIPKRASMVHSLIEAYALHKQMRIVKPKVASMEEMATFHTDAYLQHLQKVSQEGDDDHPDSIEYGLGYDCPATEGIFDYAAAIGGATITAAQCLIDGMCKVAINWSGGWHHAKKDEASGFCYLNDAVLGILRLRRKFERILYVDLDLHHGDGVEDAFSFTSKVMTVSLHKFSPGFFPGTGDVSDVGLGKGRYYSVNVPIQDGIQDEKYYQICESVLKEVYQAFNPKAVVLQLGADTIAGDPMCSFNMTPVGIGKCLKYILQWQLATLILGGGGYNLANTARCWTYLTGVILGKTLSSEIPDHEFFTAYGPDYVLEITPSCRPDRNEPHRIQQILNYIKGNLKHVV

[15] = tested on: MDA-MB-231; experiment: Cell cycle arrest in human MDA-MB-231 cells assessed as accumulation of cells at G2 phase at 12.5 uM incubated for 48 hrs by flow cytometry (reference value: […] %)
[16] = tested on: MDA-MB-231; experiment: Cell cycle arrest in human MDA-MB-231 cells assessed as accumulation of cells at S phase at 25 uM incubated for 48 hrs RNase/PI staining based flow cytometry assay (reference value: 11.5 %); type: functional; in short: as §2
[17] = tested on: MDA-MB-231; experiment: Cell cycle arrest in human MDA-MB-231 cells assessed as accumulation of cells at G2 phase at 12.5 uM incubated for 48 hrs RNase/PI staining based flow cytometry assay (reference value: 17.4 %); type: functional; in short: as §2
[18] = tested on: MDA-MB-231; experiment: Cell cycle arrest in human MDA-MB-231 cells assessed as accumulation of cells at S phase at 12.5 uM incubated for 48 hrs RNase/PI staining based flow cytometry assay (reference value: […] %); type: functional; in short: as §2
[19] = tested on: MDA-MB-231; experiment: Cell cycle arrest in human MDA-MB-231 cells assessed as accumulation of cells at G2 phase at 25 uM incubated for 48 hrs RNase/PI staining based flow cytometry assay (reference value: 17.4 %); type: functional; in short: as §2
[20] = tested on: MDA-MB-231; experiment: Cell cycle arrest in human MDA-MB-231 cells assessed as accumulation of cells at G1 phase at 25 uM incubated for 48 hrs RNase/PI staining based flow cytometry assay (reference value: 64.3 %); type: functional; in short: as §2
[21] = target: Signal transducer and activator of transcription 3 (Homo sapiens) (UniProt P40763); experiment: Inhibition of STAT3 in human MDA-MB-231 cells assessed as effect on pSTAT3 expression at 5 to 25 uM after 24 hrs by western blot analysis; type: cell-based; in short: as §1
[22] = target: Signal transducer and activator of transcription 3 (Homo sapiens) (UniProt P40763); experiment: Inhibition of STAT3 in human MDA-MB-231 cells assessed as slight downregulation of Bcl-2 expression at 5 to 25 uM after 24 hrs by western blot analysis; type: cell-based; in short: as §1
[23] = target: T4, Protein deacetylase HDAC6 (Homo sapiens) (UniProt Q9UBN7); experiment: Inhibition of HDAC6 in human MDA-MB-231 cells assessed as accumulation of acetylated tubulin at 12.5 to 50 uM by western blot analysis; type: cell-based
T4 sequence (whole entry): T2 sequence (Q9UBN7 whole entry)
In short: (§3)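 MDA-MB-231 cells were grown in DMEM for 24 h, serum-starved for 24 h, then treated for 4 h (DMSO control). Lysates were made in RIPA with protease and phosphatase inhibitors and normalized by BCA. 20-40 µg was run on 4-20% gels and transferred to PVDF, which was blocked in 5% BSA. Membranes were probed overnight for acetyl-α-tubulin or acetyl-H4, then with secondary for 1 h, and bands were quantified by infrared imaging.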

[24] = target: T1, Histone deacetylase 1; experiment: Inhibition of HDAC1 in human MDA-MB-231 cells assessed as accumulation of acetylated H4 at 12.5 to 50 uM by western blot analysis; type: cell-based; in short: as §3
[25] = target: Signal transducer and activator of transcription 3 (Homo sapiens) (UniProt P40763); experiment: Inhibition of STAT3 in human MDA-MB-231 cells assessed as downregulation of cyclinD1 expression at 2.5 to 5 uM after 24 hrs by western blot analysis; type: cell-based; in short: as §1

## O=C(CCCCCCC(=O)Nc1ccccc1)NO [VORINOSTAT]
[1]
  inhibition: Active
[2]
  inhibition: Dose-dependent effect
[3]
  inhibition: Dose-dependent effect
[4]
  Activity: 18.2%
[5]
  inhibition: Active
[6]
  inhibition: inactive
[7]
  Activity: 65.1%

## CCOC(=O)CCCCCCCn1cc(-c2ccc(-c3c(N)nc(N)nc3CC)cc2)nn1
[8]
  IC50: 114 µM
[9]
  IC50: 94.9 µM
[10]
  IC50: 113 µM
[11]
  IC50: 96.6 µM

## CCc1nc(N)nc(N)c1-c1ccc(-c2cn(CCCCCC(=O)NO)nn2)cc1
[12]
  IC50: 0.26 µM
[13]
  IC50: 0.046 µM
[14]
  IC50: 2.8 µM
[9]
  IC50: 38.4 µM

## CCc1nc(N)nc(N)c1-c1ccc(-c2cn(CCCCCCCC(=O)NO)nn2)cc1
[12]
  IC50: 0.21 µM
[15]
  Activity: 24%
[16]
  Activity: 1.63%
[17]
  Activity: 66.8%
[13]
  IC50: 0.021 µM
[18]
  Activity: 5.17%
[19]
  Activity: 70.6%
[20]
  Activity: 22.1%
[21]
  inhibition: inactive
[22]
  inhibition: Active
[2]
  inhibition: Dose-dependent effect
[3]
  inhibition: Dose-dependent effect
[8]
  IC50: 88.5 µM
[23]
  inhibition: Active
[24]
  inhibition: Active
[9]
  IC50: 21.4 µM
[25]
  inhibition: Active
[11]
  IC50: 83.3 µM
